Results as given in EPA's CvTdb concentration-time database.

Columns and labels:
rat = experiment: amount in urine after dosing (umol); settings: dosed: tert-amyl methyl ether, 38.4 ppm, inhalation, duration: 4 hr, F344 (Harlan Winkelmann)
human [1] = experiment: concentration in blood after dosing; negative times count back from the end of exposure; settings: inhalation, male
How it was run: (§1)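 Sampling and analytical methods are those of each source and frequently went unreported. The concentration-versus-time and amount-versus-time points were compiled from published in vivo toxicokinetic studies and two structured collections. Most were digitised from plot screenshots with WebPlotDigitizer, with others copied from tables, in the reported units.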

human [2] = experiment: concentration in blood after dosing; settings: dosed: tert-amyl methyl ether
How it was run: as §1

human [3] = experiment: amount in urine after dosing (umol); settings: dosed: tert-amyl methyl ether
How it was run: as §1

CCC(C)(C)O [tert-amyl alcohol]
rat
Settings | amount in urine
5.91 h | 0.0178
11.97 h | 0.0273
17.83 h | 0.0115
23.9 h | 0.0462

duration: 4 hr
Settings | amount in urine | concentration in blood [nM]
human [1], 0.6509 h, dosed: tert-amyl methyl ether, 50 ppm | – | 17000
human [1], 0.7385 h, dosed: tert-amyl methyl ether, 15 ppm | – | 4840
human [1], 1.158 h, dosed: tert-amyl methyl ether, 50 ppm | – | 16000
human [1], 1.169 h, dosed: tert-amyl methyl ether, 15 ppm | – | 4710
human [1], 2.413 h, dosed: tert-amyl methyl ether, 50 ppm | – | 13400
human [1], 2.567 h, dosed: tert-amyl methyl ether, 15 ppm | – | 4380
human [1], 6.871 h, dosed: tert-amyl methyl ether, 50 ppm | – | 7280
human [1], 7.192 h, dosed: tert-amyl methyl ether, 15 ppm | – | 2200
human [1], 19.71 h, dosed: tert-amyl methyl ether, 50 ppm | – | 1840
human [1], 19.75 h, dosed: tert-amyl methyl ether, 15 ppm | – | 597
human [1], 141 s, dosed: tert-amyl methyl ether, 15 ppm | – | 5450
human [2], 2.005 h, 3.8 ppm, inhalation | – | 816
human [2], 2.034 h, 38.4 ppm, inhalation | – | 7740
human [2], 3.957 h, 38.4 ppm, inhalation | – | 6550
human [2], 3.966 h, 3.8 ppm, inhalation | – | 480
human [2], 6.018 h, 38.4 ppm, inhalation | – | 5900
human [2], 7.942 h, 38.4 ppm, inhalation | – | 4140
human [2], 9.948 h, 38.4 ppm, inhalation | – | 3160
human [2], 11.98 h, 38.4 ppm, inhalation | – | 2850
human [2], 23.91 h, 38.4 ppm, inhalation | – | 835
human [2], 78 s, 3.8 ppm, inhalation | – | 960
human [2], 99 s, 38.4 ppm, inhalation | – | 9530
human [3], 0.144 h, 38.4 ppm, inhalation | 1.36 | –
human [3], 5.941 h, 3.8 ppm, inhalation | 0.345 | –
human [3], 6.198 h, 38.4 ppm, inhalation | 2.11 | –
human [3], 12.1 h, 3.8 ppm, inhalation | 0.143 | –
human [3], 12.11 h, 38.4 ppm, inhalation | 1.74 | –
human [3], 17.91 h, 3.8 ppm, inhalation | 0.0476 | –
human [3], 18.16 h, 38.4 ppm, inhalation | 0.992 | –
human [3], 24.21 h, 38.4 ppm, inhalation | 0.62 | –
human [3], 30.05 h, 38.4 ppm, inhalation | 0.248 | –
human [3], 36.11 h, 38.4 ppm, inhalation | 0.372 | –
human [3], 248 s, 3.8 ppm, inhalation | 0.119 | –

concentration in blood [nM], human [1], dosed: tert-amyl methyl ether, duration: 4 hr, during exposure
Settings | -4 h | -3.999 h | -3.146 h | -3.049 h | -1.944 h | -1.922 h | -1.113 h | -1.062 h
15 ppm | 6 | – | – | 1700 | – | 3520 | – | 4030
50 ppm | – | 10 | 6060 | – | 5580 | – | 11900 | –

oral
Settings | amount in urine | concentration in blood [nM]
human [2], 0.9886 h, 15 mg | – | 972
human [2], 1.015 h, 5 mg | – | 445
human [2], 2.032 h, 15 mg | – | 777
human [2], 2.058 h, 5 mg | – | 340
human [2], 3.046 h, 5 mg | – | 276
human [2], 3.982 h, 15 mg | – | 540
human [2], 4.006 h, 5 mg | – | 220
human [2], 6.037 h, 5 mg | – | 155
human [2], 6.041 h, 15 mg | – | 355
human [2], 8.046 h, 15 mg | – | 254
human [2], 8.067 h, 5 mg | – | 111
human [2], 9.995 h, 15 mg | – | 177
human [2], 10.02 h, 5 mg | – | 86.5
human [2], 12.03 h, 15 mg | – | 101
human [2], 12.05 h, 5 mg | – | 67.4
human [3], 0 h, 5 mg | 0.00166 | –
human [3], 0 h, 15 mg | 0.00586 | –
human [3], 6.182 h, 15 mg | 0.181 | –
human [3], 6.2 h, 5 mg | 0.176 | –
human [3], 11.93 h, 15 mg | 0.0638 | –
human [3], 11.99 h, 5 mg | 0.0598 | –
human [3], 17.98 h, 15 mg | 0.0106 | –
human [3], 18.09 h, 5 mg | 0.0183 | –

CCC(C)(C)OC [tert-amyl methyl ether]
duration: 4 hr
Settings | concentration in blood [nM]
human [1], 0.7676 h, dosed: tert-amyl methyl ether, 15 ppm | 2300
human [1], 1.198 h, dosed: tert-amyl methyl ether, 15 ppm | 1900
human [1], 2.571 h, dosed: tert-amyl methyl ether, 15 ppm | 1140
human [1], 7.198 h, dosed: tert-amyl methyl ether, 15 ppm | 344
human [1], 19.78 h, dosed: tert-amyl methyl ether, 15 ppm | 86.8
human [1], 338 s, dosed: tert-amyl methyl ether, 15 ppm | 4220
human [2], 0 h, 3.8 ppm, inhalation | 589
human [2], 2.022 h, 3.8 ppm, inhalation | 208
human [2], 2.034 h, 38.4 ppm, inhalation | 1350
human [2], 3.985 h, 38.4 ppm, inhalation | 801
human [2], 4.008 h, 3.8 ppm, inhalation | 139
human [2], 6.018 h, 38.4 ppm, inhalation | 611
human [2], 6.02 h, 3.8 ppm, inhalation | 111
human [2], 7.969 h, 38.4 ppm, inhalation | 438
human [2], 9.976 h, 38.4 ppm, inhalation | 225
human [2], 10.01 h, 3.8 ppm, inhalation | 85
human [2], 12.01 h, 38.4 ppm, inhalation | 183
human [2], 12.05 h, 3.8 ppm, inhalation | 73.7
human [2], 99 s, 38.4 ppm, inhalation | 4500

human [1], dosed: tert-amyl methyl ether, 15 ppm, duration: 4 hr, during exposure
Settings | concentration in blood [nM]
-4 h | 6.05
-3.022 h | 1710
-1.895 h | 3490
-0.981 h | 3580

human [2], oral
Settings | concentration in blood [nM]
1.016 h, 15 mg | 145
1.043 h, 5 mg | 60.8
2.059 h, 15 mg | 70.2
2.113 h, 5 mg | 29.4
3.073 h, 5 mg | 13.9
4.009 h, 15 mg | 33
4.034 h, 5 mg | 9.2
6.041 h, 15 mg | 19.9
6.064 h, 5 mg | 6.34
8.046 h, 15 mg | 16.9
8.067 h, 5 mg | 3.85
9.995 h, 15 mg | 9.91
10.04 h, 5 mg | 3.13
12 h, 15 mg | 4.16

ClC=C(Cl)Cl [trichloroethene]
human [1], dosed: trichloroethene, 100 ppmv, duration: 240 min
Settings | concentration in blood [ng/mL]
0.2522 h | 634
0.3977 h | 426
0.9604 h | 198
1.911 h | 112
4.055 h | 4.16

human [1], dosed: trichloroethene, 100 ppmv, duration: 240 min, during exposure
Settings | concentration in blood [ng/mL]
-226 s | 1170
-175 s | 1170
-3.513 h | 588
-3.022 h | 851
-2.029 h | 1100
-1.031 h | 1040
